Experimental data published in ChEMBL document CHEMBL1671834, “Novel 3-aryl indoles as progesterone receptor antagonists for uterine fibroids” (ACS Med Chem Lett, 2011).

How the values were obtained:
Format in all cases: cell-based
Glucocorticoid receptor = biological target: T1, Glucocorticoid receptor (Homo sapiens, UniProt P04150); assay: Displacement of [3H]methyltrienolone from human glucocorticoid receptor expressed in HEK293 cells
T1 sequence (P04150 whole entry): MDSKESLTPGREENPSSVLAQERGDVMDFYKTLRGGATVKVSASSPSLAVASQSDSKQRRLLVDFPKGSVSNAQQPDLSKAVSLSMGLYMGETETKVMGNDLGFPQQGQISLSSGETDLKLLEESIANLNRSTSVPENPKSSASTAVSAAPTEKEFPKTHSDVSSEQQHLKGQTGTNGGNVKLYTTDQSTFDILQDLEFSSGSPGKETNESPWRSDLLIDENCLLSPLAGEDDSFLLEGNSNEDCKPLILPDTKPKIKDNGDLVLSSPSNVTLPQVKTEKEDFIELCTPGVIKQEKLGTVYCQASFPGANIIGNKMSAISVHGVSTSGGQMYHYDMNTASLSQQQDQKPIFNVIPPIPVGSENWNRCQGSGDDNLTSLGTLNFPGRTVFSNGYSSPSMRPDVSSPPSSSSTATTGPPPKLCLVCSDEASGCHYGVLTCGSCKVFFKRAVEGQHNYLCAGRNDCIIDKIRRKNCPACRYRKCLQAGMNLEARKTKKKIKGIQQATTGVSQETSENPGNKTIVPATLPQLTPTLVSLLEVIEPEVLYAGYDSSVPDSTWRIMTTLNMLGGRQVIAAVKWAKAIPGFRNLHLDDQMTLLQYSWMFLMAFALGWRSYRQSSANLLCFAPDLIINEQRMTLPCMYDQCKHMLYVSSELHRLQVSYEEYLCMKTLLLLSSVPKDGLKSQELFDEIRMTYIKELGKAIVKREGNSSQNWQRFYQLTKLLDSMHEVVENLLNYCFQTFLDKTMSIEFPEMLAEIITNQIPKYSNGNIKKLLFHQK

[1] = biological target: T2, Mineralocorticoid receptor (Homo sapiens, UniProt P08235); assay: Displacement of [3H]methyltrienolone from human mineralocorticoid receptor expressed in HEK293 cells
T2 sequence (P08235 whole entry): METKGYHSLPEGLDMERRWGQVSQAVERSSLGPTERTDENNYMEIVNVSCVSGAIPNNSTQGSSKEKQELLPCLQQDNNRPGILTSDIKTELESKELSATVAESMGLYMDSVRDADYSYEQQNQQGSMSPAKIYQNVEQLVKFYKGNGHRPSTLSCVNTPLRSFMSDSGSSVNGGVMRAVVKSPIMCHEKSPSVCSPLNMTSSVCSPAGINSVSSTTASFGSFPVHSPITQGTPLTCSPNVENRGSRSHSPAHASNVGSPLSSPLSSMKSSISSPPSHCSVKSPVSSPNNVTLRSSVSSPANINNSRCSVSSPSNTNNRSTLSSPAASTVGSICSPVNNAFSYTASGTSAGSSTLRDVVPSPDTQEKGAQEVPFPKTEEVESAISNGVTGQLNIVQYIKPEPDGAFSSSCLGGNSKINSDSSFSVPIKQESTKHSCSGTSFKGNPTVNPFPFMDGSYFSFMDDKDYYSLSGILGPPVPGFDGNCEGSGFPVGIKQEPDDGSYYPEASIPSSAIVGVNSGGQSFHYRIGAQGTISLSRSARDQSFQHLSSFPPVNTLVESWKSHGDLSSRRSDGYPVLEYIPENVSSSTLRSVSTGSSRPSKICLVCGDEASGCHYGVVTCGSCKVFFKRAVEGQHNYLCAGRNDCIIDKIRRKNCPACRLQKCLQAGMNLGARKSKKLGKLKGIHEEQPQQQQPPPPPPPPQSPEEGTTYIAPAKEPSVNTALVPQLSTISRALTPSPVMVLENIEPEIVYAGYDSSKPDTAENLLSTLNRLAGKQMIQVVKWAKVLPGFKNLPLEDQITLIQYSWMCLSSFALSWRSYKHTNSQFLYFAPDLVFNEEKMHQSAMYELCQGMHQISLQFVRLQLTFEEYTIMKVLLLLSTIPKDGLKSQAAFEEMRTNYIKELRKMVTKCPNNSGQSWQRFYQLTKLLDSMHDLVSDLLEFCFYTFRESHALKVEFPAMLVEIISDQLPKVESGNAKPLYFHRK
Summary of the method: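 Competitive binding to recombinant full-length human receptors against tritium-labelled standards. Values are geometric means of at least duplicate determinations.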

Androgen receptor = biological target: T3, Androgen receptor (Homo sapiens, UniProt P10275); assay: Displacement of [3H]methyltrienolone from human androgen receptor expressed in HEK293 cells
T3 sequence (P10275 whole entry): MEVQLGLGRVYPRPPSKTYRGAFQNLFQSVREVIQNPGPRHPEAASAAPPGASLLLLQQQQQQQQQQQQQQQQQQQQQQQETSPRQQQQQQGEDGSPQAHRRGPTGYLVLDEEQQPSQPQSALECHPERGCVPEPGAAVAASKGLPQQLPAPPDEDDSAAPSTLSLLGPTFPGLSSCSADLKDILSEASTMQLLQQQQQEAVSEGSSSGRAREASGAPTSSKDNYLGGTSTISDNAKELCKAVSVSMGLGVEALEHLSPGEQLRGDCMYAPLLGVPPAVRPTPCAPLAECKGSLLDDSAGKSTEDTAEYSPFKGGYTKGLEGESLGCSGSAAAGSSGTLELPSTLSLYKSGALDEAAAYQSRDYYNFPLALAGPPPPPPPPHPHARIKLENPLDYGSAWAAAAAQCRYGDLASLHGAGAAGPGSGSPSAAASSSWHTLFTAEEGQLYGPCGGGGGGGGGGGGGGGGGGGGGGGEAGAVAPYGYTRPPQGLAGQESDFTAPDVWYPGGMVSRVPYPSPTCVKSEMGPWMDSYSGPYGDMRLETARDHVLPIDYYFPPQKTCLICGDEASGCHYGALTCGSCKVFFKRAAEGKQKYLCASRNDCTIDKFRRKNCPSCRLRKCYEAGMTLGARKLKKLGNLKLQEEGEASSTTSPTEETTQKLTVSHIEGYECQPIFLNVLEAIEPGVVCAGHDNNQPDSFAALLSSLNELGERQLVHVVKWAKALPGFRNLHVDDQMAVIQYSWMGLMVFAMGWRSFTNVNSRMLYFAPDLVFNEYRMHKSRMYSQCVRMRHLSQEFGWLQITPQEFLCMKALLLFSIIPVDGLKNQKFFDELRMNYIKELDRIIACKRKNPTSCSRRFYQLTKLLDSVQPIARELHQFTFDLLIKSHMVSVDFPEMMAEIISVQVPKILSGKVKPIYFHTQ

| Structure (SMILES) | Ki (Glucocorticoid receptor) [nM] | Ki [1] [nM] | Ki (Androgen receptor) [nM] |
| --- | --- | --- | --- |
| Cc1cc(-c2cn(C(C)C)c3cc(NS(C)(=O)=O)ccc23)ccc1C#N | 157 | 126 | 403 |
| COc1ccc(C(c2ccccc2)c2c[nH]c3ccccc23)cc1 (stereo not given) | 50.2 | 86.8 | 68.9 |
| Cn1cc(-c2ccc(C#N)cc2)c2ccc(NS(C)(=O)=O)cc21 | > 4290 | > 4170 | > 4020 |
| CC[C@@H](C)n1cc(-c2ccc(C#N)cc2)c2ccc(NS(C)(=O)=O)cc21 | 780 | 1440 | 2550 |
| CCn1cc(-c2ccc(C#N)cc2)c2ccc(NS(C)(=O)=O)cc21 | 927 | 1770 | 2590 |
| CC[C@H](C)n1cc(-c2ccc(C#N)cc2)c2ccc(NS(C)(=O)=O)cc21 | 1860 | 1000 | 1740 |
| CC(C)n1cc(-c2ccc(C#N)c(F)c2)c2ccc(NS(C)(=O)=O)cc21 | 523 | 849 | 648 |
| COc1cc(-c2cn(C(C)C)c3cc(NS(C)(=O)=O)ccc23)ccc1C#N | 977 | 1390 | 490 |
| CC(c1ccc(F)cc1)(c1c[nH]c2c(NS(C)(=O)=O)cccc12)C1CC1 (stereo not given) | 6.39 | 0.64 | 220 |
| CC(C)n1cc(-c2ccc(C#N)cc2)c2ccc(NS(C)(=O)=O)cc21 | 1530 | 1490 | > 3900 |
